In ChEMBL document CHEMBL1122123 (1982):

Legend:
Assay type in all cases: functional
[1] = In vitro potency of compound to stimulate adenylate cyclase activity in melanoma cells relative to alpha-MSH
In short: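 Particulate membranes from Cloudman S-91 mouse melanoma tumors grown in DBA/2J mice were used as a cell-free system, 56 μg of protein per assay. Adenylate cyclase activity was measured as conversion of [α-³²P]ATP to [³²P]cAMP, with cAMP isolated by the Salomon method. Full dose-response curves were run in triplicate. Potency is relative to α-MSH: concentration of α-MSH at 50% response divided by that of the peptide.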

[2] = tested on: lizard; assay: In vitro potency of compound to stimulate melanosome dispersion in lizard skin relative to alpha-MSH
In short: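 Isolated Anolis carolinensis lizard skins were scored in vitro for melanosome dispersion (darkening) across the entire dose-response range. Relative potency is the ratio of the α-MSH concentration giving 50% response to the peptide concentration giving 50% response.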

[3] = tested on: Melanocyte-stimulating hormone receptor; assay: In vitro potency of compound to stimulate melanosome dispersion in frog (Rana pipiens) skin relative to alpha-MSH

Row | Molecule | Potency [3] | Potency [1] | Potency [2]
1 | CSCC[C@H](NC(C)=O)C(=O)N[C@@H](CCC(=O)O)C(=O)N[C@@H](Cc1c[nH]cn1)C(=O)N[C@@H](Cc1ccccc1)C(=O)N[C@@H](CCCN=C(N)N)C(=O)N[C@@H](Cc1c[nH]c2ccccc12)C(=O)NCC(N)=O | 0.0003 |  | 0.004
2 | CCCC[C@H](NC(C)=O)C(=O)N[C@@H](CCC(=O)O)C(=O)N[C@@H](Cc1c[nH]cn1)C(=O)N[C@@H](Cc1ccccc1)C(=O)N[C@@H](CCCN=C(N)N)C(=O)N[C@@H](Cc1c[nH]c2ccccc12)C(=O)NCC(N)=O | 0.002 | 0.09 | 0.06

Further lines, with some results ahead:

Row | Potency [3] | Molecule | Potency [1] | Potency [2]
3 | 0.02 | CCCC[C@H](NC(C)=O)C(=O)N[C@@H](CCC(=O)O)C(=O)N[C@@H](Cc1c[nH]cn1)C(=O)N[C@H](Cc1ccccc1)C(=O)N[C@@H](CCCN=C(N)N)C(=O)N[C@@H](Cc1c[nH]c2ccccc12)C(=O)NCC(N)=O | 7.7 | 10
4 | 0.0002 | Ac-YEHFRWG-NH2 | 0.001 | 0.0006
5 | 1e-05 | CSCC[C@H](N)C(=O)N[C@@H](CCC(=O)O)C(=O)N[C@@H](Cc1c[nH]cn1)C(=O)N[C@@H](Cc1ccccc1)C(=O)N[C@@H](CCCN=C(N)N)C(=O)N[C@@H](Cc1c[nH]c2ccccc12)C(=O)NCC(=O)O |  | 4e-05
